Here are results for eleven compounds from ChEMBL document CHEMBL2434954, “Novel 6β-acylaminomorphinans with analgesic activity” (Eur J Med Chem, 2013).

Active and inactive are the calls of the source.

The subject of data set [1] is Mus musculus. Put plainly: Analgesic activity in sc dosed CD1 mouse assessed as increase in pain threshold by tail flick method. The class given is functional. The method, boiled down: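 Male CD-1 mice (25-35 g), radiant heat tail-flick. Baseline 2.0-3.0 s, mean of two trials. Cumulative s.c. dosing, tested 30 min after dose, groups n=10, two independent assays. Analgesia defined quantally as doubling or more of baseline latency.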

Data set [2] concerns Mus musculus. Put plainly: Toxicity in CD1 mouse assessed as respiratory depression at 20 mg/kg, sc measured after 15 to 35 mins. The class given is organism-based. Set-up: dose 20 mg/kg, route subcutaneous. The conditions noted are these: in vivo. The method, boiled down: (§1)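 Awake, freely moving adult male CD1 mice, pulse oximeter breath rate after 30 min habituation. 5-s average breath rate every 5 min. Baseline over 25 min before s.c. injection, then recorded from 15 min post-injection for 35 min. Groups n=3, saline control. Values given as percent of baseline.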

For data set [3], the target named is T1, Mu-type opioid receptor (Mus musculus, UniProt P42866). The experiment in a line: Displacement of [125I]-BNtxA from mouse cloned mu opioid receptor expressed in CHO cells after 90 mins. Type of data set: cell-based. The essentials:
(§2)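 CHO membranes stably expressing cloned mouse MOR-1, DOR-1 or KOR-1 (30-40 μg/mL protein), competition against 0.1 nM 125I-BNtxA. Incubation 90 min at 25°C in 50 mM potassium phosphate pH 7.4, with 5 mM MgSO4 for MOR-1 only. Nonspecific binding with 8 μM levallorphan. Ki from IC50. Mean ± SEM, at least three replicates.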

Data set [4] deals with T2, Delta-type opioid receptor (Mus musculus, UniProt P32300). The experiment in a line: Displacement of [125I]-BNtxA from mouse cloned delta opioid receptor expressed in CHO cells after 90 mins. Type of data set: cell-based. The essentials:
as §2

Data set [5] concerns the target T3, Kappa-type opioid receptor (Mus musculus, UniProt P33534). The experiment in a line: Displacement of [125I]-BNtxA from mouse cloned kappa opioid receptor expressed in CHO cells after 90 mins. The class given is cell-based. The essentials:
as §2
(In general: In a radioligand displacement assay an active substance lowers the binding of a labelled ligand.)

In data set [6] the target is T2, Delta-type opioid receptor. The experiment in a line: Agonist activity at mouse cloned delta opioid receptor expressed in CHO cells after 60 mins by [35S]GTPgammaS binding assay. The class given is functional, cell-based. The method, boiled down:
(§3)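 Membranes from transfected cells incubated with agonist 60 min at 30°C in 50 mM Tris-HCl pH 7.4, 3 mM MgCl2, 0.2 mM EGTA, 10 mM NaCl, with 0.05 nM [35S]GTPγS and GDP. Filtration on glass-fibre filters, scintillation counting. Basal binding with GDP and no drug. Mean ± SEM, three assays in triplicate.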
(In general: Binding of GTPγS marks nucleotide exchange on a G protein.)

Data set [7] concerns the target T1, Mu-type opioid receptor. The experiment in a line: Agonist activity at mouse cloned mu opioid receptor expressed in CHO cells after 60 mins by [35S]GTPgammaS binding assay. The class given is functional, cell-based. The method, boiled down: as §3
The species entered for data set [8] is Mus musculus. Put plainly: Selectivity ratio of EC50 for mouse cloned kappa opioid receptor to EC50 for mouse cloned mu opioid receptor by [35S]GTPgammaS binding assay. The class given is functional.
In data set [9] the target is Delta-type opioid receptor (Mus musculus) (UniProt P32300). The experiment in a line: Agonist activity at mouse cloned delta opioid receptor expressed in CHO cells after 60 mins by [35S]GTPgammaS binding assay relative to DPDPE. Type of data set: functional, cell-based. The method, boiled down: (§4)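 Membranes from transfected cells incubated with agonist 60 min at 30°C in 50 mM Tris-HCl pH 7.4, 3 mM MgCl2, 0.2 mM EGTA, 10 mM NaCl, with 0.05 nM [35S]GTPγS and GDP. Filtration on glass-fibre filters, scintillation counting. Basal binding with GDP and no drug. […] Mean ± SEM, three assays in triplicate.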
Delta-type opioid receptor (Mus musculus), sequence (P32300 whole entry): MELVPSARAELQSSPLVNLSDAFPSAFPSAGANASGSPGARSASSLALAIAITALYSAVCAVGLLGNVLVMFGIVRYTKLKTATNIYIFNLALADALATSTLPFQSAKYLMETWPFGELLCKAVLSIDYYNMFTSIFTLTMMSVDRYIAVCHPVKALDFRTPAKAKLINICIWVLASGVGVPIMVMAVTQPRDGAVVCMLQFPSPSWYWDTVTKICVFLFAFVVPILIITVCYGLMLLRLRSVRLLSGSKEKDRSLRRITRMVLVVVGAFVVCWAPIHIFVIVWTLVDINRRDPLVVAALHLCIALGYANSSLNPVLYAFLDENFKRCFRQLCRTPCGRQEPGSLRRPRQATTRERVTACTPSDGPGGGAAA

In data set [10] the target is Mu-type opioid receptor (Mus musculus) (UniProt P42866). The experiment in a line: Agonist activity at mouse cloned mu opioid receptor expressed in CHO cells after 60 mins by [35S]GTPgammaS binding assay relative to DAMGO. Type of data set: functional, cell-based. The method, boiled down:
as §4

Data set [11] has as its target T3, Kappa-type opioid receptor. The experiment in a line: Agonist activity at mouse cloned kappa opioid receptor expressed in CHO cells after 60 mins by [35S]GTPgammaS binding assay. The class given is functional, cell-based. The method, boiled down: as §4
Data set [12] concerns Mus musculus. Put plainly: Analgesic activity in sc dosed CD1 mouse assessed as increase in pain threshold by tail flick method in presence of kappa opioid receptor antagonist norBNI. The class given is functional, organism-based. The essentials: (§5)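 Tail-flick test in CD1 mice (n=6 per group) given agonist 5 mg/kg s.c. alone or with antagonist s.c.: norBNI 10 mg/kg or β-FNA 40 mg/kg 24 h before, NTI 20 mg/kg 15 min before. Latency read 30 min after agonist. Two independent replications; ANOVA with Bonferroni test (p < 0.05).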

For data set [13], the species on record is Mus musculus. Put plainly: Selectivity ratio of EC50 for mouse cloned delta opioid receptor to EC50 for mouse cloned mu opioid receptor by [35S]GTPgammaS binding assay. The class given is functional.
For data set [14], the system named is Mus musculus. Put plainly: Analgesic activity in sc dosed CD1 mouse assessed as increase in pain threshold by tail flick method in presence of mu opioid receptor antagonist beta-FNA. Type of data set: functional, organism-based. The method, boiled down: as §5
(In hot-plate and tail-flick tests a longer latency is read as antinociception.)

Data set [15] has as its target Kappa-type opioid receptor (Mus musculus) (UniProt P33534). Put plainly: Agonist activity at mouse cloned kappa opioid receptor expressed in CHO cells at 100 nM after 60 mins by [35S]GTPgammaS binding assay relative to U50488H. Type of data set: functional, cell-based. The essentials: as §4
Data set [16] is filed under the species Mus musculus. Put plainly: Selectivity ratio of Ki for mouse cloned delta opioid receptor to Ki for mouse cloned mu opioid receptor.
The subject of data set [17] is Mus musculus. The experiment in a line: Toxicity in CD1 mouse assessed as respiratory depression at 24 mg/kg, sc measured after 15 to 35 mins. The class given is organism-based. Set-up: dose 24 mg/kg, route subcutaneous. The conditions noted are these: in vivo. The essentials:
as §1

Data set [18] deals with Mus musculus. The experiment in a line: Analgesic activity in sc dosed CD1 mouse assessed as increase in pain threshold by tail flick method in presence of delta opioid receptor antagonist […]. The class given is functional, organism-based. The essentials:
as §5

The species named for data set [19] is Mus musculus. Put plainly: Selectivity ratio of Ki for mouse cloned kappa opioid receptor to Ki for mouse cloned mu opioid receptor.

T2 sequence (P32300 whole entry): as above
T1 sequence (P42866 whole entry): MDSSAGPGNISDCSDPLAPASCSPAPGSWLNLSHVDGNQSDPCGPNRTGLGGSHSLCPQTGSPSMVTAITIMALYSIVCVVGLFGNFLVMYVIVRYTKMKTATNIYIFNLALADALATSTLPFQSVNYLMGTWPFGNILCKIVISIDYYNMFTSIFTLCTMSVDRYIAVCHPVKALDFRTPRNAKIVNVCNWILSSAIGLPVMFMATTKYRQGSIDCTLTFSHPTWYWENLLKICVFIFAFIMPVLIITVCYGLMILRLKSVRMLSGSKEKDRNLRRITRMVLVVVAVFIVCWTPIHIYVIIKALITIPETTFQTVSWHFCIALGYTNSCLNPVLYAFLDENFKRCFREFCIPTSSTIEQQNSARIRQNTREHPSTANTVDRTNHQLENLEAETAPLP
T3 sequence (P33534 whole entry): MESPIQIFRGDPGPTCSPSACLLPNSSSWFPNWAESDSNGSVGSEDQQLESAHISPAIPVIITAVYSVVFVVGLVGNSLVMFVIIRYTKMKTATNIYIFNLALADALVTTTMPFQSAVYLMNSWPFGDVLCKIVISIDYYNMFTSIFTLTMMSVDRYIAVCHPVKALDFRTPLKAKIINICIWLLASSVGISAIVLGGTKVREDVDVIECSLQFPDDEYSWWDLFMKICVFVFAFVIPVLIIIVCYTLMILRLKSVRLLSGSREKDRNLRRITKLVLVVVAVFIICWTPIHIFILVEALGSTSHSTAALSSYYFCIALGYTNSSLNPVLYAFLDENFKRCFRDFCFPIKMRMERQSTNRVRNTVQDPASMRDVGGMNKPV
Mu-type opioid receptor (Mus musculus), sequence (P42866 whole entry): as the sequence (P42866 whole entry) above
Kappa-type opioid receptor (Mus musculus), sequence (P33534 whole entry): as the sequence (P33534 whole entry) above

Take `CN1CC[C@]23c4c5ccc(O)c4O[C@H]2[C@@H](O)C=C[C@H]3[C@H]1C5` [MORPHINE]: in the data set with Mus musculus [1], the ED50 was found to be 4.96 mg/kg. In the data set with Mus musculus [2], the Activity result is listed as “Toxic”.

With `CN1CC[C@]23c4c5ccc(O)c4O[C@H]2[C@H](NC(=O)/C=C/c2cccc([N+](=O)[O-])c2)C=C[C@H]3[C@H]1C5`, the Ki at Mu-type opioid receptor [3] was 0.12 nM; in data set [4], 5.15 nM; in data set [5], 0.81 nM. In the data set on Mus musculus [1], the median effective dose (ED50) was over 10 mg/kg.

Consider `COc1ccc(/C=C/C(=O)N[C@@H]2C=C[C@H]3[C@H]4Cc5ccc(O)c6c5[C@@]3(CCN4C)[C@H]2O6)cc1`, for which the values for the Ki (at Mu-type opioid receptor [3]; in [4]; in data set [5]) were 0.74 nM, 15.3 nM and 5.43 nM, respectively. For the same compound, the ED50 in the data set with Mus musculus [1] was over 10 mg/kg.

For the compound `COc1ccc2c3c1O[C@H]1[C@H](NC(=O)/C=C/c4ccc(C(F)(F)F)cc4)C=C[C@H]4[C@@H](C2)N(C)CC[C@@]341`, the Ki at Mu-type opioid receptor [3] was 5.44 nM; in [4], over 100 nM; in data set [5] it was over 100 nM. The ED50 in the data set with Mus musculus [1] is over 10 mg/kg.

In the case of `COc1ccc2c3c1O[C@H]1[C@H](NC(=O)/C=C/c4ccc(Cl)cc4)C=C[C@H]4[C@@H](C2)N(C)CC[C@@]341`, the values for the inhibition constant Ki (on Mu-type opioid receptor [3]; in data set [4]; in data set [5]) were 3.81 nM, over 100 nM and over 100 nM, respectively. In addition, the ED50 with Mus musculus [1] is over 10 mg/kg.

With `CN1CC[C@]23c4c5ccc(O)c4O[C@H]2[C@H](NC(=O)/C=C/c2ccc(Cl)cc2)C=C[C@H]3[C@H]1C5`, the Ki amounted to 0.15 nM on Mu-type opioid receptor [3], 9.38 nM in data set [4] and 1.97 nM in data set [5]. Moreover, the ED50 in the data set on Mus musculus [1] is over 10 mg/kg.

Regarding `COc1ccc2c3c1O[C@H]1[C@H](NC(=O)/C=C/c4ccccc4)C=C[C@H]4[C@@H](C2)N(C)CC[C@@]341`, the Ki is 4.73 nM at Mu-type opioid receptor [3], over 100 nM in data set [4] and over 100 nM in [5]. Besides, the ED50 in the data set on Mus musculus [1] is over 10 mg/kg.

As for `CN1CC[C@]23c4c5ccc(O)c4O[C@H]2[C@H](NC(=O)/C=C/c2ccccc2)C=C[C@H]3[C@H]1C5`, the EC50 in [6] worked out at 9.1 nM; at Mu-type opioid receptor [7], 1.38 nM; in [11], 36.5 nM. The Ratio EC50 came to 25 in the data set listed under Mus musculus [8] and 4 in the data set listed under Mus musculus [13]. In addition, the Efficacy stood at 102% in data set [9], 95.3% in [10] and 106% in data set [15]. Besides, the inhibition constant Ki at Mu-type opioid receptor [3] was 0.1 nM; in [4], 10.3 nM; in [5] it was 2.9 nM. In the data set on Mus musculus [12], the result was Active. Also, the ED50 in the data set on Mus musculus [1] worked out at 3.13 mg/kg. The outcome in the data set with Mus musculus [14] and in the data set with Mus musculus [18] was inactive. In addition, in the data set filed under Mus musculus [16], the Ratio Ki came out at 103. Further, in the data set with Mus musculus [17], the Activity result is reported as “Non-toxic”.

Take `COc1ccc(/C=C/C(=O)N[C@@H]2C=C[C@H]3[C@H]4Cc5ccc(OC)c6c5[C@@]3(CCN4C)[C@H]2O6)cc1`: the inhibition constant Ki on Mu-type opioid receptor [3] was 25.2 nM; in [4], over 100 nM; in [5] it was over 100 nM. In the data set on Mus musculus [1], the median effective dose (ED50) is over 10 mg/kg.

On to `COc1ccc2c3c1O[C@H]1[C@H](NC(=O)/C=C/c4cccc([N+](=O)[O-])c4)C=C[C@H]4[C@@H](C2)N(C)CC[C@@]341`, for which the inhibition constant (Ki) is 3.74 nM on Mu-type opioid receptor [3], over 100 nM in data set [4] and over 100 nM in data set [5]. Further, in the data set with Mus musculus [1], the median effective dose (ED50) was over 10 mg/kg.

With `CN1CC[C@]23c4c5ccc(O)c4O[C@H]2[C@H](NC(=O)/C=C/c2ccc(C(F)(F)F)cc2)C=C[C@H]3[C@H]1C5`, the Ki on Mu-type opioid receptor [3] worked out at 0.19 nM; in data set [4], 14.5 nM; in [5] it was 10.5 nM. For the same compound, in the data set with Mus musculus [1], the ED50 is over 10 mg/kg. The Ratio Ki in the data set filed under Mus musculus [19] is 55.4.

Broadly, the ED50 is the dose at which the effect has come halfway, by size or by number of responders. The Ki is the dissociation constant of the complex between target and ligand, obtained from inhibition or displacement. Higher therefore signals a looser hold on the target. The EC50 is the midpoint of the concentration-response curve.
